# Assay outcomes: PubChem, Broad Institute
# F508del corr – CFTR F508del correction in bronchial cells | CFBE cells, YFP halide quenching; stimulated with forskolin plus potentiator P3; % fluorescence drop versus neutral controls | activity (quench increase), % at 7.58 µM | 350,000 tested, 0.36% active;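 active = mean added fluorescence quench of at least 8% versus neutral control, with both replicates also reaching 8%; inconclusive = only one of the mean or replicate conditions met; inactive = mean below 8% and not both replicates reaching 8%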;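 also: cells transiently co-express mutant CFTR-F508del with the halide-sensitive YFP; corrector assay measuring rescue of mutant channel to the surface after 24 h compound exposure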
# E-selectin induc – induces E-selectin expression in human endothelial cells; HUVEC E-selectin immunofluorescence imaging; normalized: neutral wells 0, TNF-alpha wells 100; activation, % at 7.58 µM; 260,000 tested, 0.37% active;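 active = mean E-selectin-positive cell signal at least 10% of the positive control, reached in at least 60% of replicates, without over 20% cell loss; inconclusive = no rule given, readout overlaps actives, possibly toxicity-flagged; inactive = the rest, including those meeting only one limit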
#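 Test system – human umbilical vein endothelial cells (HUVEC), E-selectin induction · Input – 3,000 HUVEC seeded per well · Buffer or medium – EGM-2, gelatin · Compound dosing – single-point compound dose · Detection – immunofluorescence imaging · Measure – percent E-selectin-positive cells · Controls – TNF-alpha high, DMSO low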
# miR122 inh – inhibitors of miR-122 in Huh7 cells; Huh7 miR-122 Renilla luciferase sensor, 48 h; neutral wells = 0, positive control = 100; activation (reporter increase), % at 12.5 µM; 340,000 tested, 0.3% active; AID 602342;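 active = mean replicate activation score at least 90 and every replicate individually at or above 90; inconclusive = only one of the two criteria met; inactive = neither criterion met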;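 also: higher luciferase means less miR-122 activity so hits act as miR-122 inhibitors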
# INS-1E GSIS act – GLuc luminescence reporter in INS-1E cells, primary screen for activators of glucose-dependent secretion of insulin. 370,000 tested, 0.61% active. INS-1E GLuc reporter insulin secretion, 2-3 h. activation, % at 16.6 µM. AID 743287;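 active = lowest replicate activation of at least 40%, so every replicate reaches that level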;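 also: 0% = median of neutral control wells and 100% = median of IBMX positive control wells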
# ERAP1 HTS inh – ERAP1 (human) enzyme inhibition | Q9NZ08 | inhibition, % at 10.7 µM | 340,000 tested, 0.15% active | recombinant ERAP1, Leu-AMC fluorescence, 60 min;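 active = mean replicate inhibition of at least 30%, or all replicates individually reaching that 30% level; inactive = mean below 30% and not every replicate reaching it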;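 also: 0% = neutral control wells and 100% = L-leucinethiol positive control wells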
# Target sequence (Q9NZ08 whole entry, looked up): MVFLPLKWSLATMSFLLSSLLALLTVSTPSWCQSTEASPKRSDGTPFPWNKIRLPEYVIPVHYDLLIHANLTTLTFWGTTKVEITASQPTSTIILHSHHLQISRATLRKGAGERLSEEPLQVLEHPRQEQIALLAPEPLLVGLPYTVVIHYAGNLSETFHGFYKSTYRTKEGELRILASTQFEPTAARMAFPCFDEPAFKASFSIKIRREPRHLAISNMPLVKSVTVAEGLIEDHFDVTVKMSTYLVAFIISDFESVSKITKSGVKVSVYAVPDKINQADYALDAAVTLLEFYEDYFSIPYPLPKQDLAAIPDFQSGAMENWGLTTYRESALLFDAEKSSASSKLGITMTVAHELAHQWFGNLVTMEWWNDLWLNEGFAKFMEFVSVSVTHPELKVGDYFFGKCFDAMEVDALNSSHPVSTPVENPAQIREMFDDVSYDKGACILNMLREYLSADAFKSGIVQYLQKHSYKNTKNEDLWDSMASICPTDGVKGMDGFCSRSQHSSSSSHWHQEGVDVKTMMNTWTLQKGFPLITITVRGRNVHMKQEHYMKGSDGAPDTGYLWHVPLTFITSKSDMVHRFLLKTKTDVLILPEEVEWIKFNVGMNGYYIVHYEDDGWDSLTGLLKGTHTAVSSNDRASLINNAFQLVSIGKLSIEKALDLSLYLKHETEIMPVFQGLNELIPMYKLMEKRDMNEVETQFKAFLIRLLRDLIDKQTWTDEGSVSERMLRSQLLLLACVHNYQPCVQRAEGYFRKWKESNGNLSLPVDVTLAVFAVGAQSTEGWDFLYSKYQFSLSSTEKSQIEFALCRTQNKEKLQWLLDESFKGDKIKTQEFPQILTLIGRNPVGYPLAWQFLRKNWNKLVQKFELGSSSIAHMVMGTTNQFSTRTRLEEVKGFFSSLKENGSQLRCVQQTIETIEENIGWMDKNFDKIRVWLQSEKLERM
# DENV2 CPE rescue – inhibitors of DENV2 cytopathic effect; CPE inhibition, % at 9.99 µM; 350,000 tested, 1.7% active; DENV2-infected cells, cytopathic effect rescue, plate reader; in the data active = CPE inhibition above about 20%, passing the limit was not always enough; inconclusive = no clear call, values can overlap the other calls; tested in BHK-21 cells;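 also: 0% = median of neutral control wells and 100% = median of positive control wells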
# The depositor's hits bear a star; ? = inconclusive; / = no result shown; [ ] = dose if it differs, or a comment. An excerpt weighted towards active compounds, which were near 2.6% of everything screened.
SMILES,F508del corr,E-selectin induc,miR122 inh,INS-1E GSIS act,ERAP1 HTS inh,DENV2 CPE rescue
Cn1cnc(CCNC(=O)C[C@H]2CC[C@@H]3[C@H](COC[C@H](O)CN3C(=O)Nc3ccc(F)cc3)O2)c1,-2,0,1[16.7 µM],15,-2,2
COc1ccc(/C(C)=N/NC(=O)c2cccc(S(=O)(=O)N3CCCC3)c2)c(O)c1,9.8*,/,/,9,-2,2
COc1ccccc1NC(=O)N1CC(=O)N2[C@H](C1)[C@H](c1ccc(C#Cc3ccc(F)cc3)cc1)[C@@H]2CO,6,0,/,-7,1,5
COc1ccc(C#Cc2ccc([C@H]3[C@@H](CO)N4CCCCN(Cc5ccccc5F)C[C@H]34)cc2)cc1,0,0,-24[16.7 µM],-3,-2,-34
CC(=O)N(C)C[C@@H]1Oc2ncc(C#CC3(O)CCCC3)cc2C(=O)N([C@H](C)CO)C[C@@H]1C,0,0,-1[16.7 µM],12,3,31*
Cc1ccc(C)c(S(=O)(=O)NC(C)CCc2ccccc2)c1 (stereo unspecified),0,/,193*,-15,-4,6
Cc1ccc(-n2c(-c3cccs3)nc3nc4ccccc4nc32)cc1,/,5,/,20,-5,0
O=C(Cc1ccccn1)N1CC(=O)N2[C@H](C1)[C@H](c1ccc(C#CC3CCCC3)cc1)[C@@H]2CO,2,0,/,1,3,9
Cc1ccccc1NC(=O)c1ccc(OCc2c(C)noc2C)cc1,0,/,-2,28,2,-2
COc1ccc(CCNS(=O)(=O)c2cnc(Cl)c(Br)c2)cc1OC,2,/,-2,20,-2,2
FC(F)(F)c1ccccc1CN1CCCc2nc(-c3ccc(Br)cc3)ccc21,3,0,/,-41,0,42*
CCCn1c(CN2CCN(C(=O)OCC)CC2)nc2cc(NC(=O)CC)ccc21,8.6*,0,41,-11,1,4
CC1CCN(CCOc2ccc(OCc3ccccc3)cc2)CC1,3,/,2,-4,-4,36*
C[C@@H]1CN([C@H](C)CO)C(=O)c2cc(NC(=O)Cc3cn(C)c4ccccc34)ccc2O[C@H]1CN(C)Cc1ccc(Cl)c(Cl)c1,1,51*,-5[16.7 µM],-1,-1,0
O=C(c1ccccc1F)N1CC[C@H]2[C@H](CO)Nc3ccc(Br)cc3[C@H]21,3,0,-3[16.7 µM],-1,5,?
O=C(Nc1cccc(Cl)c1)c1csc([C@@H]2C[C@H](O)[C@@H](CO)O2)n1,-5,0,6,/,2,36*
CC(=O)N1CCN(C(=O)COC(=O)c2ccc(S(C)(=O)=O)cc2)CC1,4,0,1,67*,0,2
COc1cc(C)c(Cl)c(C)c1S(=O)(=O)NCc1cccnc1,/,/,121*,/,/,/
COCCCn1c(C(=O)Nc2ccc3c(c2)OCO3)cc2c(=O)n3ccccc3nc21,0,/,-8,0,3,-3
CC(=O)O[C@H]1CC[C@@]2(C)[C@@H](CC[C@H]3[C@@H]4CC[C@H](C(C)O)[C@@]4(C)CC(=O)[C@@H]32)C1 (stereo partly specified),-1,0,-4,8,-3,37*
[N-]=[N+]=NCc1ccccc1C[C@]1(C(N)=O)N=C(c2ccc(OCCCO)cc2)O[C@H]1c1ccccc1,3,/,/,/,1,25*
O=S(=O)(c1ccc(Cl)nc1)N1CCc2ccccc21,2,/,0,54*,0,-9
C[C@H](CO)N1C[C@H](C)[C@H](CN(C)C(=O)C2CC2)Oc2ncc(C3=CCCC3)cc2C1=O,-4,1,4[16.7 µM],9,/,/
Cc1cccnc1NC(=O)c1cccc(S(=O)(=O)N2CCCC2)c1,-1,/,0,9,2,31*
Cc1ccc(S(=O)(=O)N[C@@H]2CC[C@@H](CC(=O)NCc3ccccc3F)O[C@@H]2CO)cc1,1,1,/,1,-3,-6
SMILES,F508del corr,E-selectin induc,miR122 inh,INS-1E GSIS act,ERAP1 HTS inh,DENV2 CPE rescue
O=C1CSC(c2ccc([N+](=O)[O-])cc2)N1CCN1CCCCC1 (stereo unspecified),-1,0,/,13,0,-2
O=C(Nc1ccc(F)cc1)N1CCCCN2[C@H](CO)[C@@H](c3ccc(C#Cc4ccccc4)cc3)[C@H]2C1,6,0,-34[16.7 µM],-14,2,-24
COc1ccc(NC(=O)N(C)C[C@@H]2Oc3ncc(Br)cc3C(=O)N([C@H](C)CO)C[C@@H]2C)cc1,2,0,15[16.7 µM],18,-5,-5
CC(C)NC(=O)Nc1ccc2c(c1)C(=O)N(C)[C@H]1CC[C@H](CC(=O)Nc3ccccc3)O[C@H]1CO2,1,0,-2[16.7 µM],/,2,?
Cc1ccc(S(=O)(=O)Nc2ccc3cn[nH]c3c2)c(C)c1,0,/,/,-12,-1,-6
Cn1c(N)c(C(=O)COC(=O)Cc2ccc(Cl)c(Cl)c2)c(=O)n(C)c1=O,-3,/,3,-27,2,57*
Cc1ccc(S(=O)(=O)Nc2ccc3c(c2)C(=O)N([C@H](C)CO)C[C@H](C)[C@@H](CN(C)Cc2ccncc2)O3)cc1,1,0,4[16.7 µM],20,2,-2
CC(C)(C)c1ccc(Nc2n[nH]c3ccccc23)cc1,-3,-1,-7,-10,-4,66*
C[C@@H]1CCCCO[C@H](CN(C)C(=O)C2CCCCC2)[C@@H](C)CN([C@H](C)CO)C(=O)c2cc(NC(=O)Nc3ccc(F)cc3)ccc2O1,-1,0,0[16.7 µM],-9,4,2
O=C(O)CNC(=O)/C(=C/c1cccc([N+](=O)[O-])c1)NC(=O)c1ccco1,1,/,-4,11,2,-12
COc1ccc(NC(=O)N(C)C[C@H]2OCCCC[C@H](C)Oc3ccc(NC(=O)CCCN(C)C)cc3C(=O)N([C@@H](C)CO)C[C@H]2C)cc1,1,0,11[16.7 µM],-3,-1,-4
C[C@@H]1CN([C@@H](C)CO)C(=O)c2cc(NS(=O)(=O)c3cccs3)ccc2O[C@@H](C)CCCCO[C@@H]1CN(C)S(=O)(=O)c1cn(C)cn1,3,0,0[16.7 µM],4,0,34*
CCc1cc2ccccc2nc1SCC(=O)Nc1cc(C)on1,/,/,-5,/,/,/
CCCCCCCCCCCCCCCC[N+](C)(C)Cc1ccc(F)cc1,/,/,/,/,96*,-2
C[C@@H]1CCCCO[C@@H](CN(C)CC2CCCCC2)[C@@H](C)CN([C@H](C)CO)C(=O)c2cc(NC(=O)Cc3ccccc3)ccc2O1,1,1,31[16.7 µM],0,1,-7
CN1c2ccc(-c3ccccc3F)cc2[C@H]2[C@H](CCN2C(=O)c2cccc(F)c2)[C@H]1CO,0,0,60[16.7 µM],-40,/,14
C[C@H]1CN([C@@H](C)CO)C(=O)c2cc(C3=CCCCC3)cnc2O[C@H]1CN(C)C(=O)c1ccc2c(c1)OCO2,-3,1,-5[16.7 µM],-10,-2,-8
